Reference: ChEMBL document CHEMBL3808340, “Development of Novel 1,2,3,4-Tetrahydroquinoline Scaffolds as Potent NF-κB Inhibitors and Cytotoxic Agents” (ACS Med Chem Lett, 2016)

Assays:
[1] = Cytotoxicity against human NUGC3 cells after 72 hrs by sulforhodamine B assay; assay type: functional; conditions: NUGC-3, 72 h
Procedure, shortened: (§1)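 Sulforhodamine B staining following the NCI (USA) protocol was used to estimate cell number indirectly in six human cancer lines. GI50 is the concentration giving a 50% decrease in net cell growth, reported as the mean of three experiments.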

MDA-MB-231 = assay: Cytotoxicity against human MDA-MB-231 cells after 72 hrs by sulforhodamine B assay; assay type: functional; conditions: MDA-MB-231, 72 h; procedure, shortened: as §1
[2] = Cytotoxicity against human PC3 cells after 72 hrs by sulforhodamine B assay; assay type: functional; conditions: PC-3, 72 h; procedure, shortened: as §1
RAW264.7 = assay: Inhibition of LPS-induced NFkappaB (unknown origin) transcriptional activity expressed in mouse RAW264.7 cells at 100 uM incubated for 16 hrs by SEAP based reporter gene assay relative to control; assay type: cell-based
[3] = Inhibition of LPS-induced NFkappaB (unknown origin) transcriptional activity expressed in mouse RAW264.7 cells incubated for 16 hrs by SEAP based reporter gene assay; assay type: cell-based; conditions: RAW264.7, 16 h
ACHN = assay: Cytotoxicity against human ACHN cells after 72 hrs by sulforhodamine B assay; assay type: functional; procedure, shortened: as §1
[4] = Cytotoxicity against human HCT15 cells after 72 hrs by sulforhodamine B assay; assay type: functional; conditions: HCT-15, 72 h; procedure, shortened: as §1
NCI-H23 = assay: Cytotoxicity against human NCI-H23 cells after 72 hrs by sulforhodamine B assay; assay type: functional; conditions: NCI-H23, 72 h; procedure, shortened: as §1

| SMILES | GI50 [1] | GI50 (MDA-MB-231) | GI50 [2] | inhibition (RAW264.7) | IC50 [3] | GI50 (ACHN) | GI50 [4] | GI50 (NCI-H23) |
| --- | --- | --- | --- | --- | --- | --- | --- | --- |
| O=C(Nc1ccccc1O)C1CCc2ccccc2N1C(=O)c1ccccc1Cl (stereo not given) | 36.8 µM | 47.4 µM | 60 µM | 78% | 20 µM | 44.2 µM | 44.9 µM | 46.9 µM |
| O=C(Nc1cc(C(F)(F)F)cc(C(F)(F)F)c1)c1ccc2ccccc2n1 |  |  |  |  |  |  |  | 1.44 µM |
| O=C(Nc1cc(C(F)(F)F)cc(C(F)(F)F)c1)C1CCc2ccccc2N1C(=O)c1ccccc1Cl (stereo not given) | 1.93 µM | 5.25 µM | 8.04 µM | 90% | 23 µM | 4.7 µM | 4.05 µM | 2.08 µM |
| O=C(Nc1ccc(C(F)(F)F)cc1)C1CCc2ccccc2N1 (stereo not given) | 18.6 µM | 24.2 µM | 20.3 µM | 79% | 68 µM | 25 µM | 17.6 µM | 25.8 µM |
| O=C(Nc1ccc(O)cc1)C1CCc2ccccc2N1 (stereo not given) | > 100 µM | > 100 µM | > 100 µM | 64% | 65 µM | > 100 µM | > 100 µM | > 100 µM |
| O=C(Nc1ccccc1O)C1CCc2ccccc2N1C(=O)c1cccc(Cl)c1 (stereo not given) | 11 µM | 10.6 µM | 23.3 µM | 58% | 78 µM | 17.2 µM | 23.1 µM | 11.6 µM |
| O=C(Nc1ccc(O)cc1)c1ccc2ccccc2n1 |  |  |  |  |  |  |  | 102 µM |
| O=C(Nc1ccccc1C(F)(F)F)C1CCc2ccccc2N1C(=O)c1ccccc1 (stereo not given) | 8.12 µM | 5.29 µM | 5.56 µM | 44% |  | 8.09 µM | 6.5 µM | 6.34 µM |
| O=C(Nc1ccccc1O)c1ccc2ccccc2n1 |  |  |  |  |  |  |  | 87.5 µM |
| CC(=O)N1c2ccccc2CCC1C(=O)Nc1ccccc1O (stereo not given) | 49.7 µM | 89.6 µM | 70.7 µM | 19% |  | 50.7 µM | 54.5 µM | 65.7 µM |
| O=C(Nc1ccc(C(F)(F)F)cc1)c1ccc2ccccc2n1 |  |  |  |  |  |  |  | > 90 µM |
| O=C(Nc1ccccc1)c1ccc2ccccc2n1 |  |  |  |  |  |  |  | 108 µM |
| S=C(S)N1CCCC1 [PYRROLIDINE DITHIOCARBAMATE] |  |  |  |  | 37.2 µM |  |  |  |
| CCCC(=O)N1c2ccccc2CCC1C(=O)Nc1ccccc1O (stereo not given) | 35.4 µM | 38 µM | 72.5 µM | 41% |  | 50.6 µM | 58.3 µM | 43.1 µM |
| COc1ccc(NC(=O)c2ccc3ccccc3n2)cc1 |  |  |  |  |  |  |  | 7.65 µM |
| CCC(=O)N1c2ccccc2CCC1C(=O)Nc1ccccc1O (stereo not given) | > 90 µM | > 90 µM | > 90 µM | 31% |  | > 90 µM | > 90 µM | > 90 µM |
| COc1cc2c(cc1O)CCC(C(=O)Nc1ccccc1)O2 (stereo not given) |  |  |  | 72% | 53 µM |  |  |  |
| CC(=O)N1c2ccccc2CCC1C(=O)Nc1ccccc1C(F)(F)F (stereo not given) | > 80 µM | > 80 µM | > 80 µM | 32% |  | > 80 µM | > 80 µM | > 80 µM |
| CCCCCCCCC(=O)N1c2ccccc2CCC1C(=O)Nc1ccccc1O (stereo not given) | 31.1 µM | 54.3 µM | 45.2 µM | 22% |  | 65 µM | 38.4 µM | 55.8 µM |
| CCC(=O)N1c2ccccc2CCC1C(=O)Nc1ccccc1C(F)(F)F (stereo not given) | > 80 µM | > 80 µM | > 80 µM | 43% |  | > 80 µM | > 80 µM | > 80 µM |
| O=C(Nc1ccccc1C(F)(F)F)c1ccc2ccccc2n1 |  |  |  |  |  |  |  | > 90 µM |
| COc1cccc2c1C(=O)c1c(O)c3c(c(O)c1C2=O)C[C@@](O)(C(=O)CO)C[C@@H]3O[C@H]1C[C@H](N)[C@H](O)[C@H](C)O1 [DOXORUBICIN] | 0.125 µM | 0.112 µM | 0.0923 µM |  |  | 0.0995 µM | 0.0854 µM | 0.0726 µM |
